Test results: ChEMBL document CHEMBL5058577, “EUbOPEN Chemogenomics Library 2 (Multiplex)” (2022)

System: HEK-293T
Test: Multiplex assay against HEK293T
Type: toxicity, cell-based
Settings: human
Method in brief: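 Cells were classed with CellPathfinder machine-learning gating, first as Hoechst high-intensity objects or normal cells, then (normal cells) as healthy, pyknosed or fragmented nuclei, and finally (pyknosed cells) as mitotic or apoptotic. Staining of live cells at seeding used Hoechst33342, BioTracker Green Microtubule Cytoskeleton Dye, MitoTracker Red and Annexin V Alexa Fluor 680, with imaging on a CQ1 microscope at 37°C and 5% CO2 after compound addition. Tubulin, mitochondrial-mass and membrane-permeability phenotypes are per cents of healthy-nucleus cells.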

[1] = 12 h, 1 µM, compound concentration 1 uM, replicate 1
[2] = 12 h, 1 µM, compound concentration 1 uM, replicate 2
[3] = 12 h, 10 µM, compound concentration 10 uM, replicate 1
[4] = 12 h, 10 µM, compound concentration 10 uM, replicate 2
[5] = 24 h, 1 µM, compound concentration 1 uM, replicate 1
[6] = 24 h, 1 µM, compound concentration 1 uM, replicate 2
[7] = 24 h, 10 µM, compound concentration 10 uM, replicate 1
[8] = 24 h, 10 µM, compound concentration 10 uM, replicate 2
[9] = 48 h, 1 µM, compound concentration 1 uM, replicate 1
[10] = 48 h, 1 µM, compound concentration 1 uM, replicate 2
[11] = 48 h, 10 µM, compound concentration 10 uM, replicate 1
[12] = 48 h, 10 µM, compound concentration 10 uM, replicate 2

CN1CCN2c3ncccc3Cc3ccccc3C2C1 (centres undefined) [MIRTAZAPINE]
Population Apoptotic (%) [1]: 58%
Population Fragmented Nuclei (%) [1]: 4%
Population Healthy Nuclei (%) [1]: 88%
Population Hoechst High Intensity Objects (%) [1]: 5%
Population Membrane Permeable-Phenotype (%) [1]: 0%
Population Mitochondria Different-Phenotype (%) [1]: 41%
Population Mitotic Cells (%) [1]: 41%
Population Normal (%) [1]: 94%
Population Pyknosed Nuclei (%) [1]: 7%
Population Tubulin-Different-Phenotype (%) [1]: 22%
Total Cell Count [1]: 402
Population Apoptotic (%) [2]: 51%
Population Fragmented Nuclei (%) [2]: 3%
Population Healthy Nuclei (%) [2]: 79%
Population Hoechst High Intensity Objects (%) [2]: 7%
Population Mitochondria Different-Phenotype (%) [2]: 68%
Population Mitotic Cells (%) [2]: 48%
Population Normal (%) [2]: 92%
Population Pyknosed Nuclei (%) [2]: 17%
Population Tubulin-Different-Phenotype (%) [2]: 21%
Total Cell Count [2]: 329
Population Apoptotic (%) [3]: 45%
Population Fragmented Nuclei (%) [3]: 9%
Population Healthy Nuclei (%) [3]: 75%
Population Hoechst High Intensity Objects (%) [3]: 6%
Population Membrane Permeable-Phenotype (%) [3]: 0%
Population Mitochondria Different-Phenotype (%) [3]: 49%
Population Mitotic Cells (%) [3]: 54%
Population Normal (%) [3]: 93%
Population Pyknosed Nuclei (%) [3]: 15%
Population Tubulin-Different-Phenotype (%) [3]: 43%
Total Cell Count [3]: 228
Population Apoptotic (%) [4]: 47%
Population Fragmented Nuclei (%) [4]: 5%
Population Healthy Nuclei (%) [4]: 79%
Population Membrane Permeable-Phenotype (%) [4]: 1%
Population Mitochondria Different-Phenotype (%) [4]: 64%
Population Mitotic Cells (%) [4]: 52%
Population Tubulin-Different-Phenotype (%) [4]: 36%
Total Cell Count [4]: 240
Population Apoptotic (%) [5]: 33%
Population Fragmented Nuclei (%) [5]: 9%
Population Healthy Nuclei (%) [5]: 80%
Population Hoechst High Intensity Objects (%) [5]: 3%
Population Membrane Permeable-Phenotype (%) [5]: 0%
Population Mitochondria Different-Phenotype (%) [5]: 35%
Population Mitotic Cells (%) [5]: 66%
Population Normal (%) [5]: 97%
Population Pyknosed Nuclei (%) [5]: 10%
Population Tubulin-Different-Phenotype (%) [5]: 18%
Total Cell Count [5]: 601
Population Apoptotic (%) [6]: 42%
Population Fragmented Nuclei (%) [6]: 6%
Population Healthy Nuclei (%) [6]: 79%
Population Hoechst High Intensity Objects (%) [6]: 6%
Population Mitochondria Different-Phenotype (%) [6]: 47%
Population Mitotic Cells (%) [6]: 57%
Population Normal (%) [6]: 93%
Population Pyknosed Nuclei (%) [6]: 14%
Population Tubulin-Different-Phenotype (%) [6]: 17%
Total Cell Count [6]: 373
Population Apoptotic (%) [7]: 44%
Population Fragmented Nuclei (%) [7]: 9%
Population Healthy Nuclei (%) [7]: 78%
Population Hoechst High Intensity Objects (%) [7]: 3%
Population Membrane Permeable-Phenotype (%) [7]: 0%
Population Mitochondria Different-Phenotype (%) [7]: 40%
Population Mitotic Cells (%) [7]: 55%
Population Normal (%) [7]: 96%
Population Pyknosed Nuclei (%) [7]: 12%
Population Tubulin-Different-Phenotype (%) [7]: 28%
Total Cell Count [7]: 274
Population Apoptotic (%) [8]: 32%
Population Fragmented Nuclei (%) [8]: 5%
Population Healthy Nuclei (%) [8]: 80%
Population Hoechst High Intensity Objects (%) [8]: 5%
Population Mitochondria Different-Phenotype (%) [8]: 44%
Population Mitotic Cells (%) [8]: 67%
Population Normal (%) [8]: 94%
Population Pyknosed Nuclei (%) [8]: 13%
Population Tubulin-Different-Phenotype (%) [8]: 18%
Total Cell Count [8]: 314
Population Apoptotic (%) [9]: 23%
Population Fragmented Nuclei (%) [9]: 11%
Population Healthy Nuclei (%) [9]: 82%
Population Hoechst High Intensity Objects (%) [9]: 2%
Population Membrane Permeable-Phenotype (%) [9]: 1%
Population Mitochondria Different-Phenotype (%) [9]: 19%
Population Mitotic Cells (%) [9]: 76%
Population Normal (%) [9]: 97%
Population Pyknosed Nuclei (%) [9]: 6%
Population Tubulin-Different-Phenotype (%) [9]: 13%
Total Cell Count [9]: 885
Population Apoptotic (%) [10]: 44%
Population Fragmented Nuclei (%) [10]: 13%
Population Healthy Nuclei (%) [10]: 80%
Population Hoechst High Intensity Objects (%) [10]: 3%
Population Membrane Permeable-Phenotype (%) [10]: 0%
Population Mitochondria Different-Phenotype (%) [10]: 21%
Population Mitotic Cells (%) [10]: 55%
Population Normal (%) [10]: 96%
Population Tubulin-Different-Phenotype (%) [10]: 9%
Total Cell Count [10]: 562
Population Apoptotic (%) [11]: 31%
Population Fragmented Nuclei (%) [11]: 14%
Population Healthy Nuclei (%) [11]: 74%
Population Hoechst High Intensity Objects (%) [11]: 2%
Population Membrane Permeable-Phenotype (%) [11]: 0%
Population Mitochondria Different-Phenotype (%) [11]: 36%
Population Mitotic Cells (%) [11]: 68%
Population Normal (%) [11]: 97%
Population Pyknosed Nuclei (%) [11]: 10%
Population Tubulin-Different-Phenotype (%) [11]: 20%
Total Cell Count [11]: 390
Population Apoptotic (%) [12]: 30%
Population Fragmented Nuclei (%) [12]: 11%
Population Healthy Nuclei (%) [12]: 81%
Population Hoechst High Intensity Objects (%) [12]: 3%
Population Mitochondria Different-Phenotype (%) [12]: 30%
Population Mitotic Cells (%) [12]: 69%
Population Normal (%) [12]: 96%
Population Pyknosed Nuclei (%) [12]: 7%
Population Tubulin-Different-Phenotype (%) [12]: 12%
Total Cell Count [12]: 521
